CHRM1 PAM = human M1 muscarinic receptor positive allosteric modulators, primary screen, CHO-K1 cells, Fluo-8 calcium fluorescence, 1536-well | Muscarinic acetylcholine receptor M1 (Homo sapiens), P11229 | CHO-K1 hM1, ACh EC20; 0% = ACh EC20, 100% = maximal ACh | activation, % at 3 µM | hit rate 0.088% among 360,000; in the data active means activation above about 19%, passing the limit was not always enough
CHRM5 antagonist = human M5 muscarinic receptor antagonists, primary screen, CHO cells, Fluo-8 calcium fluorescence. Muscarinic acetylcholine receptor M5 (Homo sapiens), P08912. CHO-hM5 cells, ACh EC80. inhibition, % at 3 µM. hit rate 0.59% among 360,000. AID 624040, 2012;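 active means inhibition above a per-plate cutoff, the mean of that plate's test compounds plus 3 SD, cut at about 27% in these data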
Target sequence (P08912 whole entry, looked up): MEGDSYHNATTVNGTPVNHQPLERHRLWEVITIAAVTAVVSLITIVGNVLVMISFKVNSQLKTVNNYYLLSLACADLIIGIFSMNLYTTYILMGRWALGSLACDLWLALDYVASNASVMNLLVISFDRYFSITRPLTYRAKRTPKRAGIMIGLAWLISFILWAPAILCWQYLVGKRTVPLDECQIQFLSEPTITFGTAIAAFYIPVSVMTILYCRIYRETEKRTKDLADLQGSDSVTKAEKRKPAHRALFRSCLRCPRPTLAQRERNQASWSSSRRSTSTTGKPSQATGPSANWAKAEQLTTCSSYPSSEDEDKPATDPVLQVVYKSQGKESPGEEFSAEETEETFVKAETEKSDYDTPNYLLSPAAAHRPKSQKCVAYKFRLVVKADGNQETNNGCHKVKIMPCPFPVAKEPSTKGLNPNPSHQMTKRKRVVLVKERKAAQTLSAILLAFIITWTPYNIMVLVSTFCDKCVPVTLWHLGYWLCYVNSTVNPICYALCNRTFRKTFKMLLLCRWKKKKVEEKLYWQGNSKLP
M1 ag = human M1 muscarinic receptor agonists, primary screen, Fluo-8 calcium fluorescence, CHO-K1 cells, HTS | Muscarinic acetylcholine receptor M1 (Homo sapiens), P11229 | CHO-K1 hM1, agonist mode; 0% DMSO, 100% acetylcholine EC100 | activation, % at 3 µM | hit rate 0.33% among 360,000 | AID 588814, 2011;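 active means activation above the run's mean compound activation plus 3 SD, cut at about 16% in these data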;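 further: peak over basal fluorescence ratio within a 140 s kinetic read after compound addition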
M5 PAM = human M5 muscarinic receptor positive allosteric modulators, primary screen, CHO-K1 cells, Fluo-8 calcium fluorescence; activation, % at 3 µM; AID 624038, 2012; CHO-K1 hM5, ACh EC20 PAM; 0% = ACh EC20, 100% = ACh EC100; Muscarinic acetylcholine receptor M5 (Homo sapiens), P08912; hit rate 0.3% among 360,000;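 active means activation above the run cutoff, the mean activation of all test compounds plus 3 SD, cut at about 18% in these data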
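System – CHO-K1 hM5 cells · Compound – 3 µM, single dose · Incubation – compound preincubation 140 s before EC20 acetylcholine addition · Technique – Fluo-8 calcium fluorescence · Measure – Max/basal fluorescence ratio as % of EC20–EC100 ACh window · Benchmarks – low control EC20 acetylcholine (0%), high control EC100 acetylcholine (100%) · Replication – singlicate, one well per test compound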
M1 antag = human M1 muscarinic receptor antagonists, primary screen, CHO-K1 cells, Fluo-8 calcium fluorescence, 1536-well | CHO-K1 hM1, ACh EC80 antagonist | hit rate 1.3% among 360,000 | Muscarinic acetylcholine receptor M1 (Homo sapiens), P11229 | inhibition, % at 3 µM;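 active means percent inhibition above its own plate's cutoff, namely the mean of that plate's compound wells plus 3 SD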;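 further: peak over basal fluorescence ratio during 140 s after agonist addition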
M5 ag = human M5 muscarinic receptor agonists, primary screen, CHO-K1 cells, Fluo-8 calcium fluorescence; Muscarinic acetylcholine receptor M5 (Homo sapiens), P08912; CHO-K1 hM5 cells; 0% DMSO wells, 100% maximal acetylcholine response; activation, % at 3 µM; hit rate 0.19% among 360,000;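 active means activation above the run's mean over test compounds plus 3 SD, cut at about 23% in these data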;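 further: signal is peak over basal fluorescence ratio across the kinetic read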
Large screens that a line does not name were inactive. This is a sample that favours compounds with a hit; in the whole collection about 2% have one here.

CC(=O)NC(c1ccc(F)c(F)c1)c1nc(-c2ccc3c(c2)OCO3)cs1 (centres undefined)	none
CCOC(=O)C1CCCN(c2nc3c(C)cccn3c(=O)c2/C=C(\C#N)C(=O)NCc2ccco2)C1 (centres undefined)	M1 ag 62, M1 antag 76, M5 ag 31
O=C(NCCc1ccccc1)C1Cc2c(-c3ccc4c(c3)OCO4)ccnc2O1 (centres undefined)	none
CCn1c(C)nc2cc(S(=O)(=O)C(F)(F)C(F)C(F)(F)F)ccc21 (centres undefined)	CHRM5 antagonist 27.0
COc1cc(CSc2nnnn2-c2ccc(C)cc2)cc(OC)c1OC	CHRM5 antagonist 31
CCc1nnc(NC(=O)CCN(c2cc(C)cc(C)c2)S(=O)(=O)c2ccc(Cl)cc2)s1	M5 PAM 19
CN1C(=O)/C(=C\c2ccc(N(C)C)cc2)OC1=S	M1 ag 53, M1 antag 39, M5 ag 96
COc1ccc(-c2cc(C)no2)cc1S(=O)(=O)NCC1CCN(Cc2cc(C)ccc2C)CC1	M1 antag 51
O=C(NNC(=O)c1ccc([N+](=O)[O-])cc1)c1ccc(Br)cc1	none
O=C(NC1CCN(Cc2ccccc2)C1)c1cc(COc2ccc(F)cc2F)on1 (centres undefined)	none
COc1ccc(/C=N/N=C2/NC(=O)C(c3ccccc3)S2)c(OC)c1 (centres undefined)	M5 PAM 18
Cc1cccc(N2C(=O)N3[C@H](c4ccc(F)cc4)[C@@H]4C(=O)N(C5CCCCC5)C(=O)[C@@H]4[C@]3(Cc3ccc(Cl)cc3)C2=O)c1	none
COc1ccccc1NC(=O)c1cc2c(=O)n(C)c3ccccc3c2n1C	M1 antag 93
O=C(c1cccc(C(F)(F)F)c1)C1CCCN(Cc2ccc(OCCO)cc2)C1 (centres undefined)	M1 antag 66
CCCN(C(=O)CSc1nnc(-c2ccc3c(c2)OCO3)o1)C1CCS(=O)(=O)C1 (centres undefined)	none
COc1ccc(N2CCN(C(=O)Cn3nnc(-c4ccc(OC)c(OC)c4)n3)CC2)cc1	none
Cc1ccc(C(=O)NNc2ncnc3c2cnn3C)cc1	M5 PAM 18.6
CN(C)CC/C=C1/c2ccccc2CS(=O)(=O)c2ccccc21	M1 antag 66
Cc1ccnc(NS(=O)(=O)c2ccc(NS(=O)(=O)c3ccccc3)cc2)n1	M5 PAM 23
FC(F)(F)c1ccc(CN2C[C@@H]3C(c4ccc(C(F)(F)F)cc4)C4(c5cccnc5)CC3(C4)[C@H]2c2ccccc2)cc1 (some centres undefined)	none
O=C(c1ccc(S(=O)(=O)Nc2cccc(C(F)(F)F)c2)cc1)N1CCOCC1	none
Oc1ccccc1Oc1ncc(Br)c(Cl)n1	none
CC(=O)Nc1ccc(NC(=O)CN(C)CC(=O)Nc2ccccc2Br)cc1	M1 antag 38.4
NC(=O)C1CC2(C1)CC(C(N)=O)C2 (centres undefined)	none
Cc1cc(-c2ccc(C)c(S(=O)(=O)NCC3CCN(Cc4ccc(F)cc4)CC3)c2)on1	none
O=[N+]([O-])c1cccc(COc2ccccc2CN2CCCCC2)c1	none
COc1ccc(F)cc1-c1cc(NC(C)=O)c2ncc(-c3cccc(C(F)(F)F)c3)n2c1	none
CC[N+](CC)(CC#Cc1ccccc1)CC(=O)c1ccc(Cl)cc1	M1 antag 35
COc1ccccc1CNC(=O)c1cccc(S(=O)(=O)N2CCN(C)CC2)c1	none
COc1ccccc1NC(=O)CSc1nncn1N	M5 PAM 19

High-throughput results from PubChem.
